Data set [1] can be described thus: Partition coefficient (logP). In kind it is physicochemical. The note with it: octanol/water. An outline of the steps: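 Calculated rather than measured: the parent-structure log P value is summed with π contributions for the substituents. Both sets of constants come from published tables.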
For data set [2], the system named is Mus musculus. Put plainly: Number of animals protected or toxic compared to number tested rotarod test in Phase-I by intraperitoneal administration in mice; 4/4. It counts as functional. The method in brief: (§1)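 Mice dosed ip and tested 30 min later. Phase I screen is qualitative: maximal electroshock and subcutaneous metrazol (scMet) seizure tests, plus a rotorod test for neurotoxicity. Reported as the best active dose in mg/kg, with animals protected (or toxic) over the number tested. Run by the NINDS Antiepileptic Drug Development Program.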
On the technique in general: In the rotarod test animals must keep their balance on a rotating rod.

Data set [3] has as its system Mus musculus. Put plainly: Number of animals protected or toxic compared to number tested maximal electric shock (MES) method in Phase-I by intraperitoneal administration in mice; 3/3. It counts as functional. An outline of the steps: as §1
Data set [4] has as its system Mus musculus. Put plainly: Anticonvulsant activity was measured as inhibition of convulsions by maximal electric shock (MES) method in Phase-I by intraperitoneal administration in mice. It counts as functional. An outline of the steps:
as §1

Data set [5] concerns Mus musculus. Put plainly: Anticonvulsant activity was measured as inhibition of convulsions by rotarod test in Phase-I by intraperitoneal administration in mice. In kind it is functional. An outline of the steps:
as §1

Data set [6] has as its system Mus musculus. The data set is described as follows: Anticonvulsant activity was measured as inhibition of convulsions by subcutaneous administration in mice. In kind it is functional. An outline of the steps:
as §1

Data set [7] relates to Mus musculus. Put plainly: Anticonvulsant activity was measured by maximal electric shock (MES) method in Phase -II by intraperitoneal administration in mice. The note with it: ip. It counts as functional. The method in brief:
(§2)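 Phase II quantification in mice dosed ip: ED50 against maximal electroshock seizures and rotorod neurotoxic TD50, both in mg/kg. The 95% confidence intervals are given in brackets. Run by the NINDS Antiepileptic Drug Development Program.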

Data set [8] concerns Mus musculus. Put plainly: Time taken for measure Anticonvulsant activity in Phase -II by intraperitoneal administration in mice. In kind it is functional.
The test system of data set [9] is Mus musculus. The data set is described as follows: Anticonvulsant activity was measured by rotarod test in Phase -II by intraperitoneal administration in mice. In kind it is functional. The settings on record: ip. The method in brief:
as §2

The target of data set [10] is Sodium channel alpha subunits; brain (Types I, II, III) (Rattus norvegicus, UniProt P04775+P04774+P08104). Put plainly: Inhibition of binding to sodium channel of rat cerebral cortex. In kind it is tissue-based. The method in brief: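 Rat cerebral cortex synaptosomes (~1 mg protein) incubated 40 min at 25 °C with 10 nM [3H]BTX-B, 50 μg/mL scorpion venom and test compound at seven concentrations. Filtration, ice-cold buffer washes, scintillation counting. Nonspecific binding defined with 300 μM veratridine. Triplicate runs with 40 μM DPH control tube. IC50 by Probit analysis, excluding doses giving <10% or >90% inhibition.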

Data set [11] relates to Mus musculus. Put plainly: Number of animals protected or toxic compared to number tested rotarod test in Phase-I by intraperitoneal administration in mice; 8/8. In kind it is functional, organism-based. An outline of the steps:
as §1

The subject of data set [12] is Mus musculus. Put plainly: Number of animals protected or toxic compared to number tested in subcutaneous administration in mice; 1/1. It counts as functional. The method in brief:
as §1

Data set [13] has as its system Mus musculus. The data set is described as follows: Number of animals protected or toxic compared to number tested in subcutaneous administration in mice; 4/4. It counts as functional. The method in brief: as §1
For data set [14], the system named is Mus musculus. Put plainly: Number of animals protected or toxic compared to number tested maximal electric shock (MES) method in Phase-I by intraperitoneal administration in mice; 1/3. In kind it is functional. An outline of the steps:
as §1

For data set [15], the system named is Mus musculus. The data set is described as follows: Number of animals protected or toxic compared to number tested maximal electric shock (MES) method in Phase-I by intraperitoneal administration in mice; 1/1. In kind it is functional. An outline of the steps: as §1
The subject of data set [16] is Mus musculus. Put plainly: Number of animals protected or toxic compared to number tested rotarod test in Phase-I by intraperitoneal administration in mice; 1/4. It counts as functional. An outline of the steps:
as §1

The test system of data set [17] is Mus musculus. The data set is described as follows: Number of animals protected or toxic compared to number tested in subcutaneous administration in mice; 3/4. In kind it is functional, organism-based. An outline of the steps: as §1

Active and inactive are the calls of the source. The calls are words filed in the database; no cut-off is given here. Some results are limits rather than exact numbers.

By logP is commonly meant the decadic logarithm of the partition coefficient of the neutral form, usually between octanol and water. Read a high logP as higher lipophilicity. In general, ED50 refers to the dose at which the effect has come halfway, by size or by number of responders. A lower ED50 goes with greater potency. What is called TD50 is the 50% point of the dose-response relation for the toxic effect studied. Usually IC50 stands for the concentration that gives 50% inhibition.

On to `O=C1NC2(c3ccccc3)CCCCCN1C2=O` (stereo not drawn), for which, in data set [1], the logP was determined as 2.51. Also, the Activity in [2] was 4; in [3] it was 3; in data set [4], 100 mg/kg; in [5] it was 300 mg/kg; in data set [6], above 300 mg/kg. Besides, the ED50 in data set [7] turned out to be 86 mg/kg. Also, the Time in data set [8] stood at 0.25 h. In addition, the TD50 in data set [9] came to 124 mg/kg. The half-maximal inhibitory concentration (IC50) in data set [10] amounted to 427 µM.

In [1], `O=C1NC(=O)C(c2ccccc2)(c2ccccc2)N1` [PHENYTOIN] showed a logP of 2.46. This compound displayed an ED50 in data set [7] of 10 mg/kg. This compound also came in with a Time in data set [8] of 2 h.

For the compound `O=C1OC2(c3ccccc3)CCCCCN1C2=O` (stereo not drawn), in [1], the logP stood at 3.05. Besides, the outcome in [11] and in data set [12] was Active. In addition, the Activity in data set [3] is 3; in [4] it was 100 mg/kg; in [5], 100 mg/kg; in data set [6], 100 mg/kg. This compound returned a median effective dose (ED50) in [7] of 66 mg/kg. In data set [8], this compound yielded a Time of 0.25 h. Further, the TD50 in [9] stood at 147 mg/kg. For the same compound, the half-inhibitory concentration (IC50) in data set [10] is 160 µM.

`CCCCC1(c2ccccc2)NC(=O)NC1=O` (stereo not drawn) came in with a logP in [1] of 2.46. Further, the half-inhibitory concentration (IC50) in data set [10] is 103 µM.

Turning to `CCCCC1(c2ccccc2)NC(=O)N(C)C1=O` (stereo not drawn), the logP in data set [1] is 3.01. This compound also yielded an IC50 in data set [10] of 285 µM.

`CCCCCC1(c2ccccc2)NC(=O)NC1=O` (stereo not drawn): in [1], the logP turned out to be 2.96. This compound returned an IC50 in [10] of 39 µM.

Compound `O=C1O[C@@]2(c3ccccc3)CCCCN1C2=O` returned a logP in data set [1] of 2.65. The Activity in data set [12] is 1; in data set [4], above 300 mg/kg; in [5], above 300 mg/kg; in data set [6], 300 mg/kg.

For `NC(=O)C1(c2ccccc2)CCCCCNC1=O` (stereo not drawn), the Activity in data set [2] is 4; in [13], 4; in data set [14], 1; in [4], 100 mg/kg; in data set [5], 300 mg/kg; in data set [6], 300 mg/kg.

In [1], `CN1C(=O)OC(C)(C)C1=O` [TRIMETHADIONE] registered a logP of -0.37. This compound also displayed a Time in [8] of 1 h. In [9], this compound had a TD50 of 810 mg/kg. Moreover, the IC50 in data set [10] was above 1000 µM.

Take `CCC1(c2ccccc2)OC(=O)N(C)C1=O` (stereo not drawn): the logP in [1] was determined as 2.65. Also, the Activity amounted to 1 in data set [12]; 1 in [15]; 300 mg/kg in data set [4]; 300 mg/kg in [5]; 30 mg/kg in [6]; 1 in data set [16]. Also, the Time in [8] was determined as 0.5 h. The TD50 in [9] came out at 504 mg/kg.

`CCCC1(c2ccccc2)NC(=O)NC1=O` (stereo not drawn) gave a logP in data set [1] of 1.96. The Activity in data set [2] came to 4; in [13], 4; in [15], 1; in data set [4], 30 mg/kg; in [5], 100 mg/kg; in data set [6] it was 100 mg/kg. This compound also had an ED50 in data set [7] of 25 mg/kg. In [8], this compound registered a Time of 1 h. In data set [9], this compound yielded a TD50 of 85 mg/kg. For the same compound, in data set [10], the IC50 was 162 µM.

Compound `O=C1NC2(c3ccccc3)CCCCN1C2=O` (stereo not drawn) gave a logP in [1] of 2.01. The result in data set [2] was Active. The Activity entry in data set [17] was “Weak activity”; in [3], 3; in [4], 100 mg/kg; in [5], 300 mg/kg; in [6], 100 mg/kg. The compound also came in with an IC50 in data set [10] of 700 µM.
